Laboratory results taken from ChEMBL document CHEMBL4715796, “Discovery of Chromane Containing Hepatitis C Virus (HCV) NS5A Inhibitors with Improved Potency against Resistance-Associated Variants” (J Med Chem, 2016).

Key:
[1] = MRT in male Wistar Han rat at 300 mg/kg, po administered as single dose post overnight fasting measured upto 24 hrs by LC-MS/MS analysis; type: ADME, organism-based; conditions: in vivo
In short: (§1)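 Male Wistar Han rats were given single oral rising doses of 10, 100 or 300 mpk. AUC, Cmax, Tmax and MRT were derived from plasma exposure.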

[2] = Mean residence time in Beagle dog at 1 mg/kg, iv administered post overnight fasting measured upto 24 hrs by LC-MS/MS analysis; conditions: in vivo
[3] = AUC in Beagle dog at 5 mg/kg, po administered post overnight fasting measured upto 24 hrs by LC-MS/MS analysis; type: ADME, organism-based, Canis lupus familiaris; design: route oral, dose 5 mg/kg, time <=24; conditions: in vivo
In short: (§2)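 Overnight-fasted male Wistar Han rats or Beagle dogs, two animals per group, 24 h study. IV in 60% PEG200 (rat 2 mg/kg, dog 1 mg/kg). PO in 10% Tween (rat 10 mg/kg, dog 5 mg/kg). Blood sampled up to 24 h, plasma separated by centrifugation, and drug measured by LC/MS. MRT reported for the IV route.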

[4] = Oral bioavailability in Beagle dog at 5 mg/kg post overnight fasting measured upto 24 hrs by LC-MS/MS analysis; type: ADME, organism-based, Canis lupus familiaris; conditions: in vivo; in short: as §2
[5] = AUC in male Wistar Han rat at 300 mg/kg, po administered as single dose post overnight fasting measured upto 24 hrs by LC-MS/MS analysis; type: ADME, organism-based; design: route oral, dose 300 mg/kg, time <=24; conditions: in vivo; in short: as §1
[6] = Clearance in Beagle dog at 1 mg/kg, iv administered post overnight fasting measured upto 24 hrs by LC-MS/MS analysis; type: ADME, organism-based, Canis lupus familiaris; conditions: in vivo; in short: as §2
[7] = Cmax in male Wistar Han rat at 300 mg/kg, po administered as single dose post overnight fasting measured upto 24 hrs by LC-MS/MS analysis; type: ADME, organism-based; design: route oral, dose 300 mg/kg, time <=24; conditions: in vivo; in short: as §1
[8] = Cmax in Beagle dog at 5 mg/kg, po administered post overnight fasting measured upto 24 hrs by LC-MS/MS analysis; type: ADME, organism-based, Canis lupus familiaris; design: route oral, dose 5 mg/kg, time <=24; conditions: in vivo; in short: as §2
[9] = AUC in male Wistar Han rat at 10 mg/kg, po administered as single dose post overnight fasting measured upto 24 hrs by LC-MS/MS analysis; type: ADME, organism-based; design: route oral, dose 10 mg/kg, time <=24; conditions: in vivo; in short: as §1
[10] = AUC in male Wistar Han rat at 100 mg/kg, po administered as single dose post overnight fasting measured upto 24 hrs by LC-MS/MS analysis; type: ADME, organism-based; design: route oral, dose 100 mg/kg, time <=24; conditions: in vivo; in short: as §1
[11] = MRT in male Wistar Han rat at 10 mg/kg, po administered as single dose post overnight fasting measured upto 24 hrs by LC-MS/MS analysis; type: ADME, organism-based; conditions: in vivo; in short: as §1
[12] = Drug concentration in Beagle dog at 5 mg/kg, po measured after 24 hrs by LC/MS analysis; type: ADME, organism-based, Canis lupus familiaris; conditions: in vivo, read-out: Drug uptake; in short: as §2
[13] = Tmax in male Wistar Han rat at 300 mg/kg, po administered as single dose post overnight fasting measured upto 24 hrs by LC-MS/MS analysis; type: ADME, organism-based; conditions: in vivo; in short: as §1
[14] = Tmax in male Wistar Han rat at 100 mg/kg, po administered as single dose post overnight fasting measured upto 24 hrs by LC-MS/MS analysis; type: ADME, organism-based; conditions: in vivo; in short: as §1
[15] = MRT in male Wistar Han rat at 100 mg/kg, po administered as single dose post overnight fasting measured upto 24 hrs by LC-MS/MS analysis; type: ADME, organism-based; conditions: in vivo; in short: as §1
[16] = Tmax in male Wistar Han rat at 10 mg/kg, po administered as single dose post overnight fasting measured upto 24 hrs by LC-MS/MS analysis; type: ADME, organism-based; conditions: in vivo; in short: as §1
[17] = Cmax in male Wistar Han rat at 100 mg/kg, po administered as single dose post overnight fasting measured upto 24 hrs by LC-MS/MS analysis; type: ADME, organism-based; design: route oral, dose 100 mg/kg, time <=24; conditions: in vivo; in short: as §1
[18] = Cmax in male Wistar Han rat at 10 mg/kg, po administered as single dose post overnight fasting measured upto 24 hrs by LC-MS/MS analysis; type: ADME, organism-based; design: route oral, dose 10 mg/kg, time <=24; conditions: in vivo; in short: as §1

Compound: COC(=O)N[C@H](C(=O)N1CCC[C@H]1c1ncc(-c2cc(F)c3c(c2)OC(c2ccc4c(c2)OCCC4)n2c-3cc3cc(-c4cnc([C@@H]5CCCN5C(=O)[C@@H](NC(=O)OC)C(C)C)[nH]4)ccc32)[nH]1)C(C)C.Cl.Cl (stereo partly drawn)
- MRT [1]: 11 h
- MRT [2]: 11.4 h
- AUC at 24 h [3]: 6.92 µM·h
- bioavailability [4]: 16%
- AUC at 24 h [5]: 4.9 µM·h
- clearance [6]: 2 mL/min/kg
- Cmax [7]: 400 nM
- Cmax [8]: 1220 nM
- AUC at 24 h [9]: 0.42 µM·h
- AUC at 24 h [10]: 5.9 µM·h
- MRT [11]: 8.5 h
- concentration at 24 h [12]: 51 nM
- Tmax [13]: 8 h
- Tmax [14]: 5 h
- MRT [15]: 13 h
- Tmax [16]: 5 h
- Cmax [17]: 350 nM
- Cmax [18]: 40 nM
